Tests used:
[1] = Half life in mouse at 3 mg/kg, iv; type: ADME, organism-based; set-up: dose 3 mg/kg, route intravenous; settings: in vivo
Summary of the method: (§1)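 Animals (n = 3/group; male mouse, Sprague-Dawley rat, beagle dog, cynomolgus monkey) got a single iv dose in dimethyl isosorbide/ethanol/PEG400/D5W (10%/15%/35%/40%) at 1 mL/kg. Heparinized blood was drawn via an indwelling carotid cannula from predose to 48 h. Plasma was assayed by LC/MS/MS (LLOQ 1 ng/mL, linear 1–2500 ng/mL). Parameters came from noncompartmental analysis of mean profiles using measured doses.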

[2] = target: Cystic fibrosis transmembrane conductance regulator (Homo sapiens, UniProt P13569, F508DEL); test: Potentiation of human CFTR F508del mutant expressed in mouse NIH-3T3 cells after 30 mins by fluorescent voltage sensing optical assay; type: cell-based, NIH3T3
Summary of the method: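 NIH-3T3 fibroblasts stably expressing human F508del-CFTR were held 16–24 h at 27 °C to correct misfolding. Cells were washed in NaCl/HEPES bath, pH 7.4, then loaded with voltage-sensing dyes plus compound for 30 min at room temperature. Cl−-free bath with forskolin was added once, and membrane potential change was read by fluorescence. EC50 is mean ± SD of at least three determinations.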

[3] = Half life in beagle dog at 0.9 mg/kg, iv; type: ADME, organism-based, Canis lupus familiaris; set-up: dose 0.9 mg/kg, route intravenous; settings: in vivo; summary of the method: as §1
[4] = Half life in Cynomolgus monkey at 0.8 mg/kg, iv; type: ADME, organism-based, Macaca fascicularis; set-up: dose 0.8 mg/kg, route intravenous; settings: in vivo; summary of the method: as §1
[5] = Volume of distribution at steady state in beagle dog at 0.9 mg/kg, iv; type: ADME, organism-based, Canis lupus familiaris; set-up: dose 0.9 mg/kg, route intravenous; settings: in vivo, read-out: Vdss; summary of the method: as §1
[6] = Clearance in Cynomolgus monkey at 0.8 mg/kg, iv; type: ADME, organism-based, Macaca fascicularis; set-up: dose 0.8 mg/kg, route intravenous; settings: in vivo; summary of the method: as §1
[7] = Clearance in mouse at 3 mg/kg, iv; type: ADME, organism-based; set-up: dose 3 mg/kg, route intravenous; settings: in vivo; summary of the method: as §1
Canis familiaris [8] = test: AUC (0 to infinity) in beagle dog at 3.8 mg/kg, po; settings: in vivo
Cytochrome P450 2E1 = Cytochrome P450 2E1 (Homo sapiens, UniProt P05181); test: Inhibition of CYP2E1 (unknown origin); type: ADME
Canis familiaris [9] = test: Oral bioavailability in beagle dog at 3.8 mg/kg; settings: in vivo
[10] = Volume of distribution at steady state in Cynomolgus monkey at 0.8 mg/kg, iv; type: ADME, organism-based, Macaca fascicularis; set-up: dose 0.8 mg/kg, route intravenous; settings: in vivo, read-out: Vdss; summary of the method: as §1
[11] = AUC (0 to infinity) in Sprague-Dawley rat at 3 mg/kg, po; type: ADME, organism-based; set-up: time infinity, dose 3 mg/kg, route oral; settings: plasma
Summary of the method: (§2)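 Single oral dose, n = 3/group. Heparinized carotid-cannula blood was sampled at predose, 0.25, 0.5, 1, 1.5, 2, 4, 8, 12 and 24 h. Plasma levels were measured by LC/MS/MS (LLOQ 1 ng/mL). AUC and bioavailability were derived by noncompartmental analysis of mean concentration–time profiles against the iv arm.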

[12] = Volume of distribution at steady state in mouse at 3 mg/kg, iv; type: ADME, organism-based; set-up: dose 3 mg/kg, route intravenous; settings: in vivo, read-out: Vdss; summary of the method: as §1
[13] = tested on: Cystic fibrosis transmembrane conductance regulator (Homo sapiens), P13569 [F508del]; test: Potentiation of human CFTR F508del mutant expressed in mouse NIH-3T3 cells at 30 uM after 30 mins by fluorescent voltage sensing optical assay relative to VRT-532; type: cell-based; settings: NIH3T3
Summary of the method: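 Same F508del-CFTR NIH-3T3 membrane-potential assay: 27 °C correction for 16–24 h, dye plus compound for 30 min at room temperature, then forskolin in Cl−-free bath. Compounds below 50% activity at 30 μM were not titrated. Their response at 30 μM is given as % of VRT-532.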

[14] = Clearance in Sprague-Dawley rat at 1.57 mg/kg, iv; type: ADME, organism-based; set-up: dose 1.57 mg/kg, route intravenous; settings: in vivo; summary of the method: as §1
[15] = Volume of distribution at steady state in Sprague-Dawley rat at 1.57 mg/kg, iv; type: ADME, organism-based; set-up: dose 1.57 mg/kg, route intravenous; settings: in vivo, read-out: Vdss; summary of the method: as §1
[16] = AUC (0 to infinity) in Sprague-Dawley rat at 1.57 mg/kg, iv; type: ADME, organism-based; set-up: time infinity, dose 1.57 mg/kg, route intravenous; settings: plasma
Summary of the method: (§3)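 Male Sprague−Dawley rats, n = 3/group, single iv dose in dimethyl isosorbide/ethanol/PEG400/D5W (10%/15%/35%/40%) at 1 mL/kg. Carotid cannula blood at predose, 5, 15, 30, 45 min and 1, 2, 4, 6, 8, 12, 24, 36, 48 h. Plasma levels by LC/MS/MS (LLOQ 1 ng/mL, linear 1–2500 ng/mL). Noncompartmental analysis of mean profiles using measured doses.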

[17] = Half life in Sprague-Dawley rat at 1.57 mg/kg, iv; type: ADME, organism-based; set-up: dose 1.57 mg/kg, route intravenous; settings: in vivo; summary of the method: as §1
[18] = Clearance in Sprague-Dawley rat at 1.29 mg/kg, iv; type: ADME, organism-based; set-up: dose 1.29 mg/kg, route intravenous; settings: in vivo; summary of the method: as §1
[19] = Volume of distribution at steady state in Sprague-Dawley rat at 1.29 mg/kg, iv; type: ADME, organism-based; set-up: dose 1.29 mg/kg, route intravenous; settings: in vivo, read-out: Vdss; summary of the method: as §1
[20] = AUC (0 to infinity) in Sprague-Dawley rat at 1.29 mg/kg, iv; type: ADME, organism-based; set-up: dose 1.29 mg/kg, route intravenous, time infinity; settings: plasma; summary of the method: as §3
[21] = Half life in Sprague-Dawley rat at 1.29 mg/kg, iv; type: ADME, organism-based; set-up: dose 1.29 mg/kg, route intravenous; settings: in vivo; summary of the method: as §1
[22] = Volume of distribution at steady state in Sprague-Dawley rat at 2.45 mg/kg, iv; type: ADME, organism-based; set-up: dose 2.45 mg/kg, route intravenous; settings: in vivo, read-out: Vdss; summary of the method: as §1
[23] = AUC (0 to infinity) in Sprague-Dawley rat at 2.45 mg/kg, iv; type: ADME, organism-based; set-up: time infinity, dose 2.45 mg/kg, route intravenous; settings: plasma; summary of the method: as §3
[24] = Half life in Sprague-Dawley rat at 2.45 mg/kg, iv; type: ADME, organism-based; set-up: dose 2.45 mg/kg, route intravenous; settings: in vivo; summary of the method: as §1
[25] = Clearance in Sprague-Dawley rat at 2.45 mg/kg, iv; type: ADME, organism-based; set-up: dose 2.45 mg/kg, route intravenous; settings: in vivo; summary of the method: as §1
[26] = Half life in Sprague-Dawley rat at 2.5 mg/kg, iv; type: ADME, organism-based; set-up: dose 2.5 mg/kg, route intravenous; settings: in vivo; summary of the method: as §1
[27] = Clearance in Sprague-Dawley rat at 2.5 mg/kg, iv; type: ADME, organism-based; set-up: dose 2.5 mg/kg, route intravenous; settings: in vivo; summary of the method: as §1
[28] = Binding affinity to ligand-gated chloride channel (unknown origin); set-up: species or system Homo sapiens
[29] = Oral bioavailability in Sprague-Dawley rat at 2.5 mg/kg; type: ADME, organism-based; settings: in vivo; summary of the method: as §2
[30] = Half life in beagle dog at 1 mg/kg, iv; type: ADME, organism-based, Canis lupus familiaris; set-up: dose 1 mg/kg, route intravenous; settings: in vivo; summary of the method: as §1
[31] = Volume of distribution at steady state in beagle dog at 1 mg/kg, iv; type: ADME, organism-based, Canis lupus familiaris; set-up: dose 1 mg/kg, route intravenous; settings: in vivo, read-out: Vdss; summary of the method: as §1
[32] = Clearance in beagle dog at 1 mg/kg, iv; type: ADME, organism-based, Canis lupus familiaris; set-up: dose 1 mg/kg, route intravenous; settings: in vivo; summary of the method: as §1
[33] = Volume of distribution at steady state in Sprague-Dawley rat at 2.5 mg/kg, iv; type: ADME, organism-based; set-up: dose 2.5 mg/kg, route intravenous; settings: in vivo, read-out: Vdss; summary of the method: as §1
[34] = target: GABA-A receptor; benzodiazepine site (Homo sapiens); test: Binding affinity to GABAA receptor (unknown origin)

Cystic fibrosis transmembrane conductance regulator, sequence (P13569 as listed by the source): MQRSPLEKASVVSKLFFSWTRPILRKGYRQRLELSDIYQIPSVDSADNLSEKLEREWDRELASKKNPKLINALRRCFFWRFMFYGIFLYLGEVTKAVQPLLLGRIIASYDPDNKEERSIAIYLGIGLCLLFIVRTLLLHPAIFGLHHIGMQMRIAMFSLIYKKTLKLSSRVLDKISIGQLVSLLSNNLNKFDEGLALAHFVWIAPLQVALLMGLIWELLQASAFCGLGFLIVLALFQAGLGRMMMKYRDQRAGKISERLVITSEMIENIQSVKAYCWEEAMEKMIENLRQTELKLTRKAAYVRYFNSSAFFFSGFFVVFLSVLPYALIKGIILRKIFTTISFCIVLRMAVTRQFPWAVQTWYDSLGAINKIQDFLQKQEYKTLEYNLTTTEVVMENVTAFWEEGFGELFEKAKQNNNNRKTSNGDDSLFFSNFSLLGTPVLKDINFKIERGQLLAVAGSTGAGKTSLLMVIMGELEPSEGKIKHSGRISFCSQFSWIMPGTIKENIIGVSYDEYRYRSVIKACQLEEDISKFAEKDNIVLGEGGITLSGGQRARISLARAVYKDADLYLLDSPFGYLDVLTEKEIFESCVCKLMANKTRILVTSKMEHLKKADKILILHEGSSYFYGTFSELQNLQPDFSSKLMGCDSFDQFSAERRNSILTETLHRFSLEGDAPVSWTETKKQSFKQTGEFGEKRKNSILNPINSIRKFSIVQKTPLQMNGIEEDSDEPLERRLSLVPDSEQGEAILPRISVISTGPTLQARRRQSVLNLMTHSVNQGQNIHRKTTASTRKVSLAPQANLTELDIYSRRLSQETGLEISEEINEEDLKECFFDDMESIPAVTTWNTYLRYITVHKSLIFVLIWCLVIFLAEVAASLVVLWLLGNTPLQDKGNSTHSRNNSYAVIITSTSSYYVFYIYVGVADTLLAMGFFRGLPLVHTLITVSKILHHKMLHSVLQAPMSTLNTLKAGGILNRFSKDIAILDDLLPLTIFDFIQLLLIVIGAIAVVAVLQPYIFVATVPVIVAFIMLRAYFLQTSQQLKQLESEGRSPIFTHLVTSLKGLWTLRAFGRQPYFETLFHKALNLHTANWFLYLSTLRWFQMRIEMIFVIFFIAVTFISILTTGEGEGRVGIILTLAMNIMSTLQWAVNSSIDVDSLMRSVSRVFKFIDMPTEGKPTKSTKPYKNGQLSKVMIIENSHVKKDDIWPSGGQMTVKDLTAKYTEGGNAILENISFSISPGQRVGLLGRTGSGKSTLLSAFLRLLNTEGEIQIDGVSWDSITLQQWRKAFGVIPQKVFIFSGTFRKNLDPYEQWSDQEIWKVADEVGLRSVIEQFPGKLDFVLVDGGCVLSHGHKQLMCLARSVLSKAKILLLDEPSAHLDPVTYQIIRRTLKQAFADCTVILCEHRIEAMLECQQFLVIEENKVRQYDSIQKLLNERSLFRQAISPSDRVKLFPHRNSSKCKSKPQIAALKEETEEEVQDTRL
Cystic fibrosis transmembrane conductance regulator (Homo sapiens), P13569 [F508del], sequence (P13569 as listed by the source): as above
Cytochrome P450 2E1, sequence (P05181 whole entry): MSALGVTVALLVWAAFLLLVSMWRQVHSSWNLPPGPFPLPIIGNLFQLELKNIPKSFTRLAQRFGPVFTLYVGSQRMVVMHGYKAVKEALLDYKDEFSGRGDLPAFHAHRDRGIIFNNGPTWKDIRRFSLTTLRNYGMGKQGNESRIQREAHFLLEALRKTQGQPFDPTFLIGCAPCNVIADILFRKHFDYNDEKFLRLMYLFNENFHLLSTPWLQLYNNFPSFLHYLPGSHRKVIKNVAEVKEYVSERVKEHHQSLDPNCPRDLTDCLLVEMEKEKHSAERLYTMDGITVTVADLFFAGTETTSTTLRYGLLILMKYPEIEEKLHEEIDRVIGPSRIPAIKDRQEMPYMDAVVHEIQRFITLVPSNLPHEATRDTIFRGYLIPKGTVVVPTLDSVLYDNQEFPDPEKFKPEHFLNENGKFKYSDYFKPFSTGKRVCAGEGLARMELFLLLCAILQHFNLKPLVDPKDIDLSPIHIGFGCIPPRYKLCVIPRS

SMILES: CC(C)(C)c1cc(C(C)(C)C)c(NC(=O)c2c[nH]c3ccccc3c2=O)cc1O [IVACAFTOR]
- half-life [1]: 1.3 h
- EC50 [2]: 0.003 µM
- half-life [3]: 13 h
- half-life [4]: 6.7 h
- Vd [5]: 0.7 L/kg
- clearance [6]: 7.4 mL/min/kg
- clearance [7]: 20 mL/min/kg
- AUC (Canis familiaris [8]): 13500 ng·h/mL
- IC50 (Cytochrome P450 2E1): > 20 µM
- F (Canis familiaris [9]): 43%
- Vd [10]: 2.2 L/kg
- AUC(0-inf) [11]: 4800 ng·h/mL
- Vd [12]: 2.8 L/kg

SMILES: O=c1c(S(=O)(=O)Nc2ccc3cc[nH]c3c2)c[nH]c2ccccc12
- Activity [13]: 1%

SMILES: CC(C)c1ccc(NC(=O)c2c[nH]c3ccccc3c2=O)cc1N
- EC50 [2]: 0.3 µM

SMILES: CCc1cccc(CC)c1NC(=O)c1c[nH]c2ccccc2c1=O
- EC50 [2]: 1.5 µM

SMILES: O=C1Cc2ccc(NC(=O)c3c[nH]c4ccccc4c3=O)cc2N1
- Activity [13]: 21%

SMILES: CC(C)(C)c1ccc(NC(=O)c2c[nH]c3ccccc3c2=O)cc1CO
- EC50 [2]: 0.1 µM

SMILES: CCc1c[nH]c2cc(NC(=O)c3c[nH]c4ccccc4c3=O)ccc12
- EC50 [2]: 0.1 µM

SMILES: CCc1ccc(NC(=O)c2c[nH]c3ccccc3c2=O)cc1
- EC50 [2]: 0.8 µM

SMILES: CC(C)(C)c1cc(F)c(NC(=O)c2c[nH]c3ccccc3c2=O)cc1O
- EC50 [2]: 0.002 µM
- clearance [14]: 62.9 mL/min/kg
- Vd [15]: 2.9 L/kg
- AUC(0-inf) [16]: 520 ng·h/mL
- half-life [17]: 1.1 h

SMILES: CC(=O)Nc1cc(NC(=O)c2c[nH]c3ccccc3c2=O)ccc1C(C)(C)C
- Activity [13]: 24%

SMILES: CC(C)c1ccccc1NC(=O)c1c[nH]c2ccccc2c1=O
- EC50 [2]: 0.2 µM

SMILES: CC(C)(C)c1ccc(NC(=O)c2c[nH]c3ccccc3c2=O)cc1O
- clearance [18]: 85.6 mL/min/kg
- Vd [19]: 2.9 L/kg
- EC50 [2]: 0.003 µM
- AUC(0-inf) [20]: 260 ng·h/mL
- half-life [21]: 0.7 h

SMILES: CC(C)(C)c1ccc(NC(=O)c2c[nH]c3ccccc3c2=O)cc1S(N)(=O)=O
- EC50 [2]: 5.1 µM

SMILES: CCc1cc2cc[nH]c2cc1NC(=O)c1c[nH]c2ccccc2c1=O
- EC50 [2]: 0.02 µM

SMILES: O=C(c1cnc2ccccc2c1)N(Cc1ccccc1)Cc1ccccc1
- EC50 [2]: 16 µM

SMILES: CC(C)(C)c1c[nH]c2cc(NC(=O)c3c[nH]c4ccccc4c3=O)ccc12
- EC50 [2]: 0.009 µM
- Vd [22]: 4.4 L/kg
- AUC(0-inf) [23]: 700 ng·h/mL
- half-life [24]: 1.3 h
- clearance [25]: 60.7 mL/min/kg

SMILES: COC(=O)Nc1cc(NC(=O)c2c[nH]c3ccccc3c2=O)ccc1C(C)(C)C
- EC50 [2]: 3.5 µM

SMILES: CC(C)(C)c1ccc(NC(=O)c2c[nH]c3ccccc3c2=O)cc1N
- EC50 [2]: 0.1 µM

SMILES: CCCc1ccc(NC(=O)c2c[nH]c3ccccc3c2=O)cc1N
- EC50 [2]: 0.4 µM

SMILES: Cn1ccc2ccc(NC(=O)c3c[nH]c4ccccc4c3=O)cc21
- EC50 [2]: 6.4 µM

SMILES: CC(C)(C)c1ccc(NC(=O)c2c[nH]c3ccccc3c2=O)cc1C(=O)O
- Activity [13]: 13%

SMILES: Cc1ccc(NC(=O)c2c[nH]c3ccccc3c2=O)cc1N
- EC50 [2]: 6 µM

SMILES: O=C(Nc1ccc2cc[nH]c2c1)c1c[nH]c2ccccc2c1=O
- half-life [26]: 1.3 h
- clearance [27]: 28 mL/min/kg
- IC50 [28]: 0.1 µM
- EC50 [2]: 0.1 µM
- bioavailability [29]: 11%
- half-life [30]: 0.9 h
- Vd [31]: 1.6 L/kg
- clearance [32]: 17 mL/min/kg
- Vd [33]: 2.4 L/kg
- IC50 [34]: 0.1 µM

SMILES: O=C(Nc1ccc2cn[nH]c2c1)c1c[nH]c2ccccc2c1=O
- EC50 [2]: 5.6 µM

Source: ChEMBL document CHEMBL3352164, “Discovery of N-(2,4-di-tert-butyl-5-hydroxyphenyl)-4-oxo-1,4-dihydroquinoline-3-carboxamide (VX-770, ivacaftor), a potent and orally bioavailable CFTR potentiator” (J Med Chem, 2014)
